From PubChem BioAssay
Rows were chosen to be rich in hits. Some 2.2% of all compounds tested hit in one or more screens of this group.
PolyA inh – inhibitors of polyadenylation in S. cerevisiae; hit rate 0.02% among 300,000; activity score, % at 12 µM; S. cerevisiae SKY197-pL101 polyadenylation reporter, beta-gal luminescence; efflux-impaired pdr1/pdr3 knockout yeast; score 100 = 6 SD above DMSO;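 active = lowest replicate activity score at least 50, where 100 means six control SD above control mean; inconclusive = lowest score under 50 but half or more replicates reach 50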;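 note: yeast exposed to compound for 9 h at 30 °C; higher score means more reporter readthrough which indicates perturbed polyadenylation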
T cruzi repl – blocks replication of Trypanosoma cruzi | T. cruzi beta-gal in NIH3T3, luminescence, 90 h | inhibition, % (no concentration beside the values) | hit rate 1.4% among 300,000;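 active = mean inhibition across valid replicates above about 55%, limit read from the data; inconclusive = mean below that limit but half or more replicates reach it; inactive = mean below it, under half of replicates reach it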;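 note: signal also drops with host cell toxicity which is not excluded here; 0% = plate median of DMSO wells and 100% = zero luminescence signal; higher percent means less beta-gal luminescence so fewer parasites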
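Assay system: NIH/3T3 fibroblasts plus reporter T. cruzi. Amount: NIH/3T3 cells, 5,000 per well. Buffer or medium: DMEM, 2% fetal bovine serum. Doses: compound pinned at 50 nL/well, DMSO. Schedule: ≥90 h infection period, 3 h prior cell attachment. Signal: luminescent β-galactosidase signal after 60 min lysis. Read-out: parasite load inhibition, %.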
AI-2 QS mod – modulates the Vibrio harveyi AI-2 quorum sensing system; hit rate 0.4% among 300,000; activity change, % at 7.5 µM; Vibrio harveyi JMH597 AI-2 luminescence/OD600 ratio, 9 h; hits give low values; strain lacks LuxN and CqsS sensors; 0 = neutral-control median; in the data active = activity change below about -75%, passing the limit was not always enough; inconclusive = no clear call, values can overlap the other calls;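 note: luminescence divided by OD600 gain over 9 h not by final OD600 alone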
HDAC3 inh – human HDAC3 inhibition; recombinant HDAC3, fluorogenic peptide/trypsin coupled, fluorescence; AID 2718; hit rate 0.15% among 320,000; inhibition, % at 8.3 µM; in the data active = inhibition above about 26%, passing the limit was not always enough; inconclusive = no clear call, values can overlap the other calls
Target sequence (O15379 whole entry, looked up): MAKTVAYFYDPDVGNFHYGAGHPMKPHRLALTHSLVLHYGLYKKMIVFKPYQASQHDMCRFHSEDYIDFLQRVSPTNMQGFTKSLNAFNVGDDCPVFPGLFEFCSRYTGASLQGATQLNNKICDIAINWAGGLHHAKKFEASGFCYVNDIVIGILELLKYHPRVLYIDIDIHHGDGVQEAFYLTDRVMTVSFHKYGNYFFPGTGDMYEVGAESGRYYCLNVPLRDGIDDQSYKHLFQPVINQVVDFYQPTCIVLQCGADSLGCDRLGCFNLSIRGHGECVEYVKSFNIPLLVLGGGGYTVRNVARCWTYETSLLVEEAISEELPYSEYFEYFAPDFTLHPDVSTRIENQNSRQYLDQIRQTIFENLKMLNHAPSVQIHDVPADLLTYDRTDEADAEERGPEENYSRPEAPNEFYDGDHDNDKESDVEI
Efflux pump mplx – antifungal efflux pump inhibition, Nile Red retention. S. cerevisiae Candida pump triplex. inhibition, % at 10 µM. hit rate 0.44% among 330,000;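 active = plate passing quality check with inhibition over a set limit, or well fluorescence over plate mean plus 4 SD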;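 note: Nile Red retained in pooled yeast measured as flow cytometry median fluorescence; 0% = buffer negative control and 100% = Enniatin B positive control; higher means more Nile Red kept so more efflux inhibition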
JMH597 growth rt – retest: inhibitors of Vibrio harveyi JMH597 growth; growth inhibition, % at 7.5 µM; hit rate 1% among 750; OD600 absorbance, 9 h; lacks LuxN and CqsS sensors; shares compounds with AI-2 QS mod;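 active = every replicate shows growth inhibition above 50%; inconclusive = at least half, but not all, replicates pass that cutoff; inactive = fewer than half of replicates pass it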
BB721 lum counter – retest counter-screen: BB721 constitutive quorum sensing luminescence decrease; shares compounds with AI-2 QS mod; Vibrio harveyi BB721 luminescence, 9 h; inhibition, % at 7.5 µM; hit rate 95% among 750; AID 2727;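 active = inhibition above about 80% in every replicate, not just on average, limit read from the data; inconclusive = at least half of replicates past the limit, but not all; inactive = fewer than half of replicates past the limit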
BB721 growth rt – retest: blocks Vibrio harveyi BB721 growth | shares compounds with AI-2 QS mod | OD600 absorbance, 9 h | growth inhibition, % at 7.5 µM | hit rate 3% among 750;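 active = every replicate shows growth inhibition above 50%; inconclusive = at least half but not all replicates above 50% inhibition; inactive = under half of replicates above 50% inhibition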
JMH597 AI-2 mod – Vibrio harveyi AI-2 signaling luminescence modulation – JMH597 strain, confirmation | Vibrio harveyi JMH597 AI-2 quorum sensing luminescence, 9 h; luxN and CqsS knockout, AI-2 only | hit rate 97% among 750 | inhibition, % at 7.5 µM | shares compounds with AI-2 QS mod;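 active = every replicate shows more than 75% inhibition of signal versus neutral control wells; inconclusive = half to three quarters of replicates exceed 75% inhibition; inactive = fewer than half of replicates exceed 75% inhibition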
Numbers without * were called inactive; ? = inconclusive; . = not tested or not shown.

SMILES	PolyA inh	T cruzi repl	AI-2 QS mod	HDAC3 inh	Efflux pump mplx	JMH597 growth rt	BB721 lum counter	BB721 growth rt	JMH597 AI-2 mod
COc1cc(/C=C/C(=O)OCC(=O)Nc2cc(S(=O)(=O)N3CCCC3)ccc2Cl)cc(OC)c1OC	.	.	.	-4	0	.	.	.	.
CCCCCCN1Cc2ccccc2C1	10	-14	20	0	0	.	.	.	.
O=C(COc1cccc(C(F)(F)F)c1)Nc1ccc(S(=O)(=O)N2CCCC2)cc1	.	0	-93*	2	0	35	98*	21	?
CC(=O)c1c(C)cc(C)c(CSc2nnc(-c3ccco3)o2)c1C	20	0	-81*	1	0	22	89*	16	91*
COc1cccc(OCc2cc(C(=O)NCc3ccc4c(c3)OCO4)no2)c1	19	9	?	?	0	56	92*	?	96*
CC(C)c1ccc(S(=O)(=O)NC2CCS(=O)(=O)C2)cc1 (configuration not stated)	-7	-4	16	2	0	.	.	.	.
c1ccc(OCc2cc(-c3ccccc3)no2)cc1	5	13	-96*	-7	0	1	99*	-1	100*
COc1cccc(/C=C/C(=O)NCc2ccc3c(c2)OCO3)c1	-3	-9	-86*	-1	0	1	95*	1	96*
O=C(C#Cc1ccccc1)NCc1ccccc1F	-8	-22	-85*	1	0	16	94*	15	95*
CC(CNC(=O)c1cc(COc2c(F)cccc2F)on1)Oc1cccnc1 (configuration not stated)	8	-4	-91*	-1	0	25	94*	20	96*
Cc1[nH][nH]c(=O)c1C=NCc1ccc(Cl)cc1	-3	-9	17	5	0	.	.	.	.
N#Cc1ccccc1OCC(=O)NNC(=O)CCC1CCCC1	.	.	.	2	0	.	.	.	.
CSc1ncccc1C(=O)OCC(=O)c1cccc(Br)c1	-2	-7	26	-4	0	.	.	.	.
O=C(COn1nnc2ccc(Cl)cc21)NCc1ccccc1	6	-6	-89*	2	0	4	96*	-5	97*
O=C(Oc1c(CN2CCOCC2)cc(Cl)c2cccnc12)c1cccs1	-10	30	42	-5	0	.	.	.	.
Cc1cccc(NCc2nc(-c3ccccc3)no2)c1	-10	4	?	-2	0	12	96*	-11	98*
O=C1NCCCC1C(=O)N/N=C/c1cccc(Cl)c1 (configuration not stated)	15	4	-79*	-16	0	-13	89*	2	93*
Fc1ccc(CSc2nnc(-c3cccs3)o2)cc1	-21	9	-89*	0	0	13	97*	9	97*
c1ccc(-c2nc(NCc3cccnc3)c3ccccc3n2)cc1	-1	37	20	5	0	.	.	.	.
C(=C\c1nc(-c2cccnc2)no1)/c1ccccc1	-8	-4	-95*	-1	0	29	98*	21	99*
COc1cnc(-c2ccccn2)nc1Sc1c(Cl)cccc1Cl	-55	32	86	4	0	.	.	.	.
Cc1nc2ccc(S(=O)(=O)NCC(=O)N3CCN(c4ccccc4)CC3)cc2s1	0	-2	23	7	0	.	.	.	.
O=c1[nH]c(C2CCN(S(=O)(=O)c3ccc(S(=O)(=O)NC4CC4)cc3)CC2)nc2c1nnn2Cc1ccccc1	?	9	20	4	0	.	.	.	.
O=C(CCc1ccccc1)Nc1cc(Cl)ccc1O	5	-6	-97*	2	0	47	100*	46	100*
Cc1ccc(CS(=O)Cc2ccc(C(=O)N3CCN(c4ccc(F)cc4)CC3)o2)cc1 (configuration not stated)	19	10	12	-1	0	.	.	.	.
SMILES	PolyA inh	T cruzi repl	AI-2 QS mod	HDAC3 inh	Efflux pump mplx	JMH597 growth rt	BB721 lum counter	BB721 growth rt	JMH597 AI-2 mod
O=C(CSc1ccc(-c2ccccn2)nn1)c1ccccc1	-7	6	-6	2	0	.	.	.	.
O=C(CN1C(=O)c2ccccc2S1(=O)=O)Nc1ccc(S(=O)(=O)N2CCCC2)cc1	3	-6	-95*	4	0	13	98*	29	98*
Cc1cccc(-c2noc(CNC(=O)c3ccco3)n2)c1	28	11	-94*	3	0	8	99*	29	99*
Cc1ccc(CCC(=O)Nc2ccc(C#N)cc2)o1	-6	5	-80*	-5	0	26	90*	23	93*
CN1C(=O)C2C(c3ccc(N(C)C)cc3)=NN(Cc3ccccc3)C2C1=O (configuration not stated)	-6	-8	2	7	0	.	.	.	.
OCc1ccc(O)c2ncccc12	-7	48	8	0	0	.	.	.	.
CCOC(=O)CC1C(=O)NCCN1S(=O)(=O)c1cccc(C(F)(F)F)c1 (configuration not stated)	15	-21	36	0	0	.	.	.	.
CC(=O)N=c1sc2cc(C)ccc2n1C	-12	34	-6	1	0	.	.	.	.
N/C(=N\OC(=O)CCc1ccccc1)c1ccccc1Cl	-13	-5	-85*	0	0	9	92*	4	92*
Cc1ccc(/C=N/Nc2ccc(C(=O)O)cc2)o1	-10	2	-91*	6	0	4	97*	22	98*
COc1cccc(NC(=O)CN(C)C(=O)CSc2ncnc3sc(C)c(C)c23)c1	5	-11	-4	1	0	.	.	.	.
Cc1nnsc1-c1nnc(SCC(=O)c2ccccc2)n1C1CC1	14	-3	23	-2	0	.	.	.	.
O=S(=O)(c1ccc2ccccc2c1)N1CCN(C(=S)Nc2ccccc2F)CC1	2	-5	-97*	-2	0	25	100*	-25	100*
C=CCc1cc(Cl)ccc1OCCOCCNC(C)CC (configuration not stated)	-1	45	1	-2	0	.	.	.	.
Cc1c(N=C(N)/N=C(\N)Nc2ccc(Br)cc2)c(=O)n(-c2ccccc2)n1C	-5	2	12	3	0	.	.	.	.
Cc1ccsc1/C=N/Nc1ccc(C(=O)O)cc1	0	-14	-91*	2	-1	40	98*	65*	99*
O=C(CSc1ccc(Cl)cc1)N1CCN(c2ncc(C(F)(F)F)cc2Cl)CC1	-8	36	13	9	0	.	.	.	.
O=C(Nc1ccc(Oc2ccc3ccccc3c2)cc1)c1ccco1	-1	-14	-96*	4	0	31	99*	102*	99*
